# Measurements as given in ChEMBL document CHEMBL1649235, “The proteasome inhibitor epoxomicin has potent Plasmodium falciparum gametocytocidal activity” (Antimicrob Agents Chemother, 2009).
# Activity calls are given as the source filed them. No cut-off for these calls is given here.
# Legend:
# Plasmodium falciparum [1] = test: Antimicrobial activity against Plasmodium falciparum 3D7 assessed as gametocytes per 1000 RBCs at 100 uM after 2 days by Giemsa staining relative to control; type: functional
# Procedure, shortened: (§1)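 3D7 cultures holding asexual parasites and gametocytes, gametocytogenesis induced per Ifediba and Vanderberg. Inhibitor at 100 µM or DMSO carrier for 24 h in a sealed chamber (90% N2, 5% CO2, 5% O2) at 37°C. Fed daily with RPMI 1640, hypoxanthine (10 mg liter−1) and 10% human serum. Gametocytes per 1,000 RBCs counted and staged on Giemsa smears 2 days after treatment.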
# Plasmodium falciparum [2] = test: Antimicrobial activity against gametocyte stage of Plasmodium falciparum 3D7 at 100 uM after 24 hrs by Giemsa staining; type: functional, organism-based
# Procedure, shortened: (§2)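 3D7 cultures containing asexual stages and gametocytes incubated 24 h with inhibitor at 100 µM or DMSO carrier, at 37°C in a sealed chamber (90% N2, 5% CO2, 5% O2), fed with RPMI 1640, hypoxanthine and 10% human serum. Asexual parasites and gametocytes assessed on Giemsa-stained smears.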
# Plasmodium falciparum [3] = test: Antimicrobial activity against asexual stage of Plasmodium falciparum 3D7 at 100 uM after 24 hrs by Giemsa staining; type: functional, organism-based; procedure, shortened: as §2
# Plasmodium falciparum [4] = test: Antimicrobial activity against asexual stage of Plasmodium falciparum 3D7 assessed as reduction in parasite count at 100 nM after 24 hrs by Giemsa staining; type: functional; design: scale not given: the % may be the effect or the level left
# Procedure, shortened: (§3)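 Mixed asexual/gametocyte 3D7 cultures (mainly stage II–III gametocytes) exposed 24 h to serial dilutions (10 nM to 1 µM) or DMSO carrier at 37°C under low-oxygen gas. Asexual parasites and gametocytes counted on Giemsa smears and expressed as percent of DMSO control. IC50 calculated from the 24-h time point.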
# Plasmodium falciparum [5] = test: Antimicrobial activity against asexual stage of Plasmodium falciparum 3D7 assessed as reduction in parasite count at 1uM after 24 hrs by Giemsa staining; type: functional; design: scale not given: the % may be the effect or the level left; procedure, shortened: as §3
# Plasmodium falciparum [6] = test: Antimicrobial activity against gametocyte stage of Plasmodium falciparum 3D7 after 24 hrs; type: functional, organism-based; details: 3D7, 24 h; procedure, shortened: as §3
# Plasmodium falciparum [7] = test: Antimicrobial activity against asexual stage of Plasmodium falciparum 3D7 after 24 hrs; type: functional, organism-based; details: 3D7, 24 h; procedure, shortened: as §3
# [8] = Cytotoxicity against human A549 cells assessed as viable cells at 1 uM by MTS assay in presence of 10% fetal calf serum; type: cell-based; details: read-out: Activity
# Procedure, shortened: (§4)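 NIH-3T3 mouse fibroblasts or A549 human lung epithelial cells (1 × 104 to 5 × 10^4 per well) in DMEM with 10% FCS. Viability read by MTS tetrazolium reduction as absorbance.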
# [9] = Cytotoxicity against mouse 3T3 cells assessed as viable cells at 1 uM by MTS assay in presence of 10% fetal calf serum; type: cell-based; details: 3T3 cells (NIH3T3), read-out: Activity; procedure, shortened: as §4
# Plasmodium falciparum [10] = test: Antimicrobial activity against gametocyte stage of Plasmodium falciparum 3D7 assessed as reduction in parasite count at 100 nM after 24 hrs by Giemsa staining; type: functional; design: scale not given: the % may be the effect or the level left; procedure, shortened: as §3
# Plasmodium falciparum [11] = test: Antimicrobial activity against gametocyte stage of Plasmodium falciparum 3D7 assessed as reduction in parasite count at 1 uM after 24 hrs by Giemsa staining; type: functional; design: scale not given: the % may be the effect or the level left; procedure, shortened: as §3
# Plasmodium falciparum [12] = test: Antimicrobial activity against Plasmodium falciparum 3D7 assessed as stage 2 gametocytes per 1000 RBCs at 100 uM after 2 days by Giemsa staining relative to control; type: functional; procedure, shortened: as §1
# Plasmodium falciparum [13] = test: Antimicrobial activity against Plasmodium falciparum 3D7 assessed as stage 3 gametocytes per 1000 RBCs at 100 uM after 2 days by Giemsa staining relative to control; type: functional; procedure, shortened: as §1
# Plasmodium falciparum [14] = test: Antimicrobial activity against Plasmodium falciparum 3D7 assessed as stage 4 gametocytes per 1000 RBCs at 100 uM after 2 days by Giemsa staining relative to control; type: functional; procedure, shortened: as §1
# Plasmodium falciparum [15] = test: Antimicrobial activity against Plasmodium falciparum 3D7 assessed as stage 3 gametocyte per 1000 RBCs at 100 uM after 5 days by Giemsa staining relative to control; type: functional
# Procedure, shortened: (§5)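 Gametocyte cultures of strain 3D7, 8 days after setup, exposed 24 h to inhibitor at 100 µM or an equal amount of DMSO. Kept at 37°C under 90% N2/5% CO2/5% O2 and fed daily with RPMI 1640, hypoxanthine and 10% human serum. Gametocytes per 1,000 RBCs scored by stage (II–V) on Giemsa-stained smears.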
# Plasmodium falciparum [16] = test: Antimicrobial activity against Plasmodium falciparum 3D7 assessed as stage 4 gametocyte per 1000 RBCs at 100 uM after 5 days by Giemsa staining relative to control; type: functional; procedure, shortened: as §5
# Plasmodium falciparum [17] = test: Antimicrobial activity against Plasmodium falciparum 3D7 assessed as stage 5 gametocyte per 1000 RBCs at 100 uM after 5 days by Giemsa staining relative to control; type: functional; procedure, shortened: as §5
# Plasmodium falciparum [18] = test: Antimicrobial activity against asexual stage of Plasmodium falciparum 3D7 assessed as reduction in parasite count at 100 uM after 24 hrs by Giemsa staining; type: functional, organism-based; procedure, shortened: as §2
compound,measurement,setting,value
Cc1ccc(S(=O)(=O)N[C@@H](Cc2ccccc2)C(=O)CCl)cc1 [TPCK],Activity,Plasmodium falciparum [1],21%
same,Activity,Plasmodium falciparum [2],inactive
same,Activity,Plasmodium falciparum [3],inactive
CC[C@H](C)[C@H](NC(=O)[C@H]([C@@H](C)CC)N(C)C(C)=O)C(=O)N[C@H](C(=O)N[C@@H](CC(C)C)C(=O)[C@@]1(C)CO1)[C@@H](C)O [EPOXOMYCIN],Activity,Plasmodium falciparum [4],86%
same,Activity,Plasmodium falciparum [5],86%
same,IC50,Plasmodium falciparum [6],54 nM
same,IC50,Plasmodium falciparum [7],41 nM
same,viability at 1 µM,[8],80%
same,viability at 1 µM,[9],80%
same,Activity,Plasmodium falciparum [10],77%
same,Activity,Plasmodium falciparum [11],77%
CCOC(=O)[C@H]1O[C@@H]1C(=O)N[C@@H](CC(C)C)C(=O)NCCC(C)C [ALOXISTATIN],Activity,Plasmodium falciparum [12],72%
same,Activity,Plasmodium falciparum [13],18%
same,Activity,Plasmodium falciparum [14],10%
same,Activity,Plasmodium falciparum [15],22%
same,Activity,Plasmodium falciparum [16],68%
same,Activity,Plasmodium falciparum [17],10%
same,Activity,Plasmodium falciparum [18],Active
